Our source for the Activity and IC50 values is ChEMBL document CHEMBL1144664, “Design, synthesis, and SAR of new pyrrole-oxindole progesterone receptor modulators leading to 5-(7-fluoro-3,3-dimethyl-2-oxo-2,3-dihydro-1H-indol-5-yl)-1-methyl-1H-pyrrole-2-carbonitrile (WAY-255348)” (J Med Chem, 2008).

Activity calls are given as the source filed them. The rule behind the calls is not given here.

One may read the IC50 as the concentration at which inhibition is half-maximal.

Test [1] deals with T1, Mineralocorticoid receptor (Homo sapiens) (UniProt P08235).
T1 sequence (whole entry): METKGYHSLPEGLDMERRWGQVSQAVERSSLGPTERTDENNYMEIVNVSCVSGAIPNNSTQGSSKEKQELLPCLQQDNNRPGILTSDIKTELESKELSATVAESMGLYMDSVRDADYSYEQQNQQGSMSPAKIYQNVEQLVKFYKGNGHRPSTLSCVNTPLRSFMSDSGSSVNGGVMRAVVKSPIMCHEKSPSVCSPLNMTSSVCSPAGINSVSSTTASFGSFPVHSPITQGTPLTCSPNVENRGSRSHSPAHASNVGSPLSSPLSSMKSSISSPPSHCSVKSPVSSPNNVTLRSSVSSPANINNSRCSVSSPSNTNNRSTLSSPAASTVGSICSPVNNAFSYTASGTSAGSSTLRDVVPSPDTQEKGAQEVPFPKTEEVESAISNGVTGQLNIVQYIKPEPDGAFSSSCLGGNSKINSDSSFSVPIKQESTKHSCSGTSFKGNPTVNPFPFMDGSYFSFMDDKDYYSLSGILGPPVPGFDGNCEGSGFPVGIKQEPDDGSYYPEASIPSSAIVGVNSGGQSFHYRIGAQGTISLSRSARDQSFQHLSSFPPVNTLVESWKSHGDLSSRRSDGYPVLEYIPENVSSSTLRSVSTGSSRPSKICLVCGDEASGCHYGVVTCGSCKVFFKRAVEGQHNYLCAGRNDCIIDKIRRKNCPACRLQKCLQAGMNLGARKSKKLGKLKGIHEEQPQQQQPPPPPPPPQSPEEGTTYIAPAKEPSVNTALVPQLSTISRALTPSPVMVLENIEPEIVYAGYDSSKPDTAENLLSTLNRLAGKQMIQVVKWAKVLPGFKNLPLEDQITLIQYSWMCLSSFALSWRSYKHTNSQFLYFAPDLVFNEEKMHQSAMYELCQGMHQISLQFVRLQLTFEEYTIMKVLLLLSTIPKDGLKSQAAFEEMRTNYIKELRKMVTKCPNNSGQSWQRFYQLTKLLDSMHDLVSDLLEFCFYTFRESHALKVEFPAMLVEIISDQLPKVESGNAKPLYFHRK
Put plainly: Agonist activity at human MR ligand binding domain receptor expressed in african green monkey COS7 cells by Gal4 hybrid assay. The note with it: COS-7. The format is cell-based. In outline: (§1)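 Gal4-steroid receptor LBD fusion plasmid plus GAL4_UAS (5 copies, E1b TATA)-luciferase reporter, 50 ng/well each, transfected 16 h into COS-7 cells grown in phenol red-free DMEM with 10% charcoal/dextran-treated FBS. Compound treatment 20 h, then luciferase read-out. Antagonist mode uses 3 nM aldosterone (hMR) or 5 nM 17β-estradiol (hER). Values are the average of at least duplicate determinations.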

In test [2] the target is T2, Estrogen receptor (Homo sapiens) (UniProt P03372).
T2 sequence (whole entry): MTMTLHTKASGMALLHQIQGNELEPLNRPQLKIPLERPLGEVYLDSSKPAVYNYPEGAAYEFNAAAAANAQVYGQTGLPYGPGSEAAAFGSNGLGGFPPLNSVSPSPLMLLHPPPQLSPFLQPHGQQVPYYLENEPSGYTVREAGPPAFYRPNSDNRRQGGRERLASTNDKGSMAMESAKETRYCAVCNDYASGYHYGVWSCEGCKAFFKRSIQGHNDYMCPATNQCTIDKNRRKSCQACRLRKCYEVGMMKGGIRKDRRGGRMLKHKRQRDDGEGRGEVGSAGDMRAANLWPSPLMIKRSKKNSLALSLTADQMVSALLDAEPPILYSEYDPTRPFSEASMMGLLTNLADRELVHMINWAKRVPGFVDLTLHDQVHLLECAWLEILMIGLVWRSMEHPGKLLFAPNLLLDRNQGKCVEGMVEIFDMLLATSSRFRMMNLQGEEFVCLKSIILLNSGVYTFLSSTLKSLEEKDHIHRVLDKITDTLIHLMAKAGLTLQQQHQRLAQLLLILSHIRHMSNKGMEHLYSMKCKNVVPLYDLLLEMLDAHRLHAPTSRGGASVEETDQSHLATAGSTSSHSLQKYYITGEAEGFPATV
Put plainly: Agonist activity at human ER ligand binding domain expressed in african green monkey COS7 cells by Gal4 hybrid assay. The format is cell-based. The conditions noted are these: COS-7. In a few lines: as §1

The target in the next test is T3, Androgen receptor (Homo sapiens, UniProt P10275).
T3 sequence (P10275 whole entry): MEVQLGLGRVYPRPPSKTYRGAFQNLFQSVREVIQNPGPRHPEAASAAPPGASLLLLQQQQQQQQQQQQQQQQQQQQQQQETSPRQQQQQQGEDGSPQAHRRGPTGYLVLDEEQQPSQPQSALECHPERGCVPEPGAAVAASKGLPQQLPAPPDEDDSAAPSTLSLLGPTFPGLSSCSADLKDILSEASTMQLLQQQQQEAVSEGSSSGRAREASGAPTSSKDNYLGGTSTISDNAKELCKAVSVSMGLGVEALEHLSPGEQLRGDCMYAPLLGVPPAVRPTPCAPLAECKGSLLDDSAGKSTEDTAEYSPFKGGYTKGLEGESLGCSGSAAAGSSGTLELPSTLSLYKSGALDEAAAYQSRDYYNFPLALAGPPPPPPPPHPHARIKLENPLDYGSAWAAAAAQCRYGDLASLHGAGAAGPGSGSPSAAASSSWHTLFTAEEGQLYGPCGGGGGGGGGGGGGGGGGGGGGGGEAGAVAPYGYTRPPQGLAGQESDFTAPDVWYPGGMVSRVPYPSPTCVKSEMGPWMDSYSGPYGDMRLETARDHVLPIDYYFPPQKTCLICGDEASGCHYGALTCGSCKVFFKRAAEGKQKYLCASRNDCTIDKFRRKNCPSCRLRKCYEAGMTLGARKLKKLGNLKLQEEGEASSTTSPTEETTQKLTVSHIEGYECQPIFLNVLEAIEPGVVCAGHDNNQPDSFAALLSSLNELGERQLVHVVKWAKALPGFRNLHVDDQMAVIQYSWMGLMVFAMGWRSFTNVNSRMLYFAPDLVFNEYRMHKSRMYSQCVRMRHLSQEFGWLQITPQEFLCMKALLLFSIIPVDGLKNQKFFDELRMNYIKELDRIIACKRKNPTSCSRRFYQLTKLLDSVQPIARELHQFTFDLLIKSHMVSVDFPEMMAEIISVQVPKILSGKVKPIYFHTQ

In the next test the target is T4, Estrogen receptor (Homo sapiens, UniProt P03372).
T4 sequence (P03372 whole entry): T2 sequence (whole entry)
The experiment in a line: Antagonist activity at human ER ligand binding domain expressed in african green monkey COS7 cells in presence of 17-beta-estradiol by Gal4 hybrid assay. The format is cell-based, COS-7. In outline: as §1

The target in the next test is T5, Glucocorticoid receptor (Homo sapiens, UniProt P04150).
T5 sequence (P04150 whole entry): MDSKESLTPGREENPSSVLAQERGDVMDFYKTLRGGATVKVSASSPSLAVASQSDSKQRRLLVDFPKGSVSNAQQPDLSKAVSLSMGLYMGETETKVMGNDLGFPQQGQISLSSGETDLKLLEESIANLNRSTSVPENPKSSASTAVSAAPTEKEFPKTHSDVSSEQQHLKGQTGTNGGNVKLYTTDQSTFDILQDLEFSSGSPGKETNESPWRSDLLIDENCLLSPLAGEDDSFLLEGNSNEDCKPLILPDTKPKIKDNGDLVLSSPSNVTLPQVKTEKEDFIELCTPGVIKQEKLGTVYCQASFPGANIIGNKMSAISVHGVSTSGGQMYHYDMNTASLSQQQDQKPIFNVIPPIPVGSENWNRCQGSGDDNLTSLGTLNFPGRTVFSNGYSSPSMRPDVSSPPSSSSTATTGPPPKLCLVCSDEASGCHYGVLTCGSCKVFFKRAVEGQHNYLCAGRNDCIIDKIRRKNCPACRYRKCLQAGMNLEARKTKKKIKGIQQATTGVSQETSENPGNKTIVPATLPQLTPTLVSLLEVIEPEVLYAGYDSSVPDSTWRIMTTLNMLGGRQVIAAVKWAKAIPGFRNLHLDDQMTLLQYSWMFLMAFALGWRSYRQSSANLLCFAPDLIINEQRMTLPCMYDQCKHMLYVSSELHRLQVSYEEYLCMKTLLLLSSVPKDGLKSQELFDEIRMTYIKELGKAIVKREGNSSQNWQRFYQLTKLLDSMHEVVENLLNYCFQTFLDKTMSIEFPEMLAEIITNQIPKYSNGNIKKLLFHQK
The experiment in a line: Antagonist activity at human GR ligand binding domain expressed in african green monkey COS7 cells in presence of Dexamethasone by Gal4 hybrid assay. The format is cell-based, COS-7.

For test [3], the target named is T6, Mineralocorticoid receptor (Homo sapiens, UniProt P08235).
T6 sequence (P08235 whole entry): T1 sequence (whole entry)
The experiment in a line: Antagonist activity at human MR ligand binding domain expressed in african green monkey COS7 cells in presence of aldosterone by Gal4 hybrid assay. The format is cell-based, COS-7. In outline:
as §1

On to `COC[C@]1(OC)CC[C@H]2[C@@H]3CCC4=CC(=O)CCC4=C3[C@@H](c3ccc(/C=N/O)cc3)C[C@@]21C` [ASOPRISNIL], for which the result in test [1] and in test [2] was inactive. Moreover, the IC50 came out at 0.0061 µM against Androgen receptor, 1.9 µM on Estrogen receptor, 0.085 µM at Glucocorticoid receptor and 1.6 µM in test [3].
